This is a sample that favours compounds with a hit; in the whole collection about 2.4% have one here.
EWS-Fli block: EWS/Fli transcriptional activity inhibition. 0.67% of 350,000 active. AID 651661. A673 NR0B1-luciferase reporter, viability-normalised. inhibition, % at 12.6 µM;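 active = mean inhibition of at least 50% after viability correction, with every replicate also passing that limit; inconclusive = mean reaches 50% but only one of two replicates passes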;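 also: firefly luciferase signal divided by Alamar Blue viability fluorescence both relative to DMSO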
E-sel inducer: E-selectin induction on HUVECs. HUVEC E-selectin immunofluorescence imaging; normalized: neutral wells 0, TNF-alpha wells 100. activation, % at 7.58 µM. 0.37% of 260,000 active. AID 686992;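 active = mean E-selectin-positive cell signal at least 10% of the positive control, reached in at least 60% of replicates, without over 20% cell loss; inconclusive = no rule given, readout overlaps actives, possibly toxicity-flagged; inactive = the rest, including those meeting only one limit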
Target sequence (P16581 whole entry, looked up): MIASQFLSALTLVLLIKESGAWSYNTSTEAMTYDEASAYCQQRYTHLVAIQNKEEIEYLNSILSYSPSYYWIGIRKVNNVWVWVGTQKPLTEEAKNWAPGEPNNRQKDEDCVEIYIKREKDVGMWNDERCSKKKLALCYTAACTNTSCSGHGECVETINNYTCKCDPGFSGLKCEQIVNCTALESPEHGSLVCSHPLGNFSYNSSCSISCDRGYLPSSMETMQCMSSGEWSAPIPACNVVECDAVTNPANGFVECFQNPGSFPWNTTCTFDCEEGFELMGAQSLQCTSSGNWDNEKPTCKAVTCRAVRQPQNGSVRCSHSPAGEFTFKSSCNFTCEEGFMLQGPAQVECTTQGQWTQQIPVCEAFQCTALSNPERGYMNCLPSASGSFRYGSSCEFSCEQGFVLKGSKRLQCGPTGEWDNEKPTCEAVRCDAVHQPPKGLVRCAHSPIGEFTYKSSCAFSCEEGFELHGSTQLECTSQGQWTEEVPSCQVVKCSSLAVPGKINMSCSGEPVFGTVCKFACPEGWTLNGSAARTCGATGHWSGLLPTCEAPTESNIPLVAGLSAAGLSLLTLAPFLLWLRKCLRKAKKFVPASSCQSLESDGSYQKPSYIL
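System: HUVEC, human umbilical vein endothelial cells; quantity: 3,000 cells/well; buffer or medium: EGM-2 medium, gelatin-coated wells; dosing: single-point compound dose; detection: immunofluorescence imaging; evaluation: % PE-positive cells; benchmarks: TNF-alpha, DMSO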
LGR2 inh: Drosophila LGR2 receptor signaling inhibition; HEK293 LGR2, CRE-luciferase, bursicon-stimulated, 4 h; inhibition, % at 9.99 µM; 0.35% of 380,000 active;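 active = drop in luminescence signal, shown as inhibition above about 50% in the replicate tests, limit read from the data, passing the limit was not always enough; inconclusive = probably only some replicates passing the limit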;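 also: agonist challenge used bursicon conditioned medium at about half maximal strength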
rRNA inh HTS: inhibitors of bacterial rRNA selective over humanized ribosomes; 1.6% of 350,000 active; AID 720706; GFP signal change (wild-type ribosome), % (no concentration beside the values); E. coli WT GFP vs humanized-ribosome RFP mutants, fluorescence, 24 h; stronger effect = lower value; DMSO median 0, no signal -100;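 active = significant combined selectivity score with lowered wild-type GFP, culture density cut under 30%, mutant RFP and density less affected; inactive = any of these conditions unmet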
AID977621: growth inhibition of wild-type GFP E. coli, dose response, H69 mutant RFP, cherry-pick; 1,900 tested, under 10 active; E. coli wild-type GFP strain growth, fluorescence, 24 h; shares compounds with rRNA inh HTS; activity change, negative = inhibition at 50 µM; AID 977621;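 active = Wild-type ribosome reporter drop at least double the humanized mutant ribosome reporter drop, growth loss under a set limit; inconclusive = no clear call, values can overlap the other calls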;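 also: wild-type GFP and H69 mutant RFP strains grown together 50/50 in each well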
AID977628: growth of wild-type and h24-humanized E. coli strains – h24 mutant RFP vs wild-type GFP, cherry-pick, dose response; shares compounds with rRNA inh HTS; E. coli WT GFP strain growth, fluorescence, 24 h; activity change, negative = inhibition at 50 µM; 1,900 tested, under 10 active;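 active = compound lowering the normal-ribosome reporter at least twice as much as the humanized-ribosome reporter, growth loss under a set limit; inconclusive = no clear call, values can overlap the other calls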;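 also: wild-type GFP and h24 humanized RFP strains co-cultured 1 to 1 per well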
Of the large screens only hits and unclear results are named; the others gave an inactive call (follow-up assays come after a bar, where shown).

O=C(Nc1ccccc1F)C1(c2ccccc2)CC1(Cl)Cl (stereo not given)	none (no result: EWS-Fli block, E-sel inducer, rRNA inh HTS)
O=C(O)c1cc(-c2ccc(Cl)s2)nc2ccccc12	rRNA inh HTS -26.6 (no result: E-sel inducer) | AID977621 inactive | AID977628 inconclusive
O=C(c1ccco1)n1nc(NCc2ccccc2)nc1NCc1ccccc1	none (no result: EWS-Fli block, E-sel inducer, rRNA inh HTS)
O=C(c1cc(S(=O)(=O)N2CCOCC2)ccc1Cl)N1CCc2ccccc2C1	rRNA inh HTS -20.2 (no result: E-sel inducer) | AID977621 inactive | AID977628 inactive
C[C@@H]1CN([C@@H](C)CO)C(=O)c2cccc(NC(=O)NC3CCCCC3)c2O[C@@H]1CN(C)C(=O)NC1CCCCC1	none
COc1cccc(NC2=Nc3cccc4cccc2c34)c1	rRNA inh HTS -34 | AID977621 inactive
CN(C)c1ccc(-c2ccnc3c2CC(C)(C(=O)NCc2ccncc2)O3)cc1 (stereo not given)	none
Cc1ccccc1CSc1nnc(-c2ccncc2)o1	rRNA inh HTS -19 | AID977628 inconclusive
C[C@H]1CN([C@@H](C)CO)C(=O)c2cccc(NC(=O)C3CCOCC3)c2O[C@@H]1CN(C)Cc1ccncc1	none
COc1ccc(CC(=O)OCC(=O)Nc2cccc(Br)c2)cc1	none
O=C(Nc1nc(-c2ccc3ccccc3c2)cs1)C1CCN(S(=O)(=O)c2cccs2)CC1	rRNA inh HTS -15.3 | AID977621 inactive | AID977628 inactive
COc1cccc(CN(C)C[C@@H]2OCc3cnnn3CCCC(=O)N([C@H](C)CO)C[C@@H]2C)c1	none
COc1ccc(NC(=O)c2ccc(COc3ccccc3Br)o2)c(OC)c1	rRNA inh HTS -16.4 (no result: E-sel inducer) | AID977621 inactive | AID977628 inactive
COc1ccccc1S(=O)(=O)N[C@H]1CC[C@@H](CCNC(=O)C2CCOCC2)O[C@@H]1CO	none (no result: EWS-Fli block)
O=C(Nc1ccc(F)cc1)N1C[C@@H]2[C@H](c3ccccc31)[C@@H](CO)N2C(=O)c1ccccc1F	none
C[C@@H]1CN([C@@H](C)CO)C(=O)c2cc(NS(=O)(=O)c3cccs3)ccc2O[C@@H](C)CCCCO[C@@H]1CN(C)S(=O)(=O)c1ccc(F)cc1	none
COc1ccc(-c2cc(C(=O)N3CCCCC3)no2)cc1OC	rRNA inh HTS -22.6 (no result: E-sel inducer) | AID977621 inactive | AID977628 inconclusive
CCOc1cccc(-c2cc(-c3n[nH]c(=S)n3CC)c3ccccc3n2)c1	rRNA inh HTS -36.6 (no result: E-sel inducer) | AID977621 inactive | AID977628 inconclusive
Cc1cc(C)c(NC(=O)CN2C(=O)NC3(CCCCC3)C2=O)c(C)c1	none (no result: E-sel inducer)
COc1ccc(CN2CCCCC2C(=O)Nc2ccc(OC)c(OCC(C)C)c2)cc1OC (stereo not given)	none (no result: EWS-Fli block, E-sel inducer, rRNA inh HTS)
CC(C)C[C@H]1COCc2cn(nn2)CC[C@H](Cc2cccc(Cl)c2)C(=O)N1	none (no result: EWS-Fli block, E-sel inducer, LGR2 inh)
COc1ccc(-c2noc(CCc3ccccc3)n2)cc1	rRNA inh HTS -19.9 | AID977621 inactive | AID977628 inactive
Cc1ccc([N+](=O)[O-])c(OCCn2cnc3ccccc32)c1	rRNA inh HTS -19.6 (no result: E-sel inducer) | AID977621 inactive | AID977628 inactive
O=[N+]([O-])c1ccc(/C=C/c2ccc3cccc([N+](=O)[O-])c3n2)cc1	rRNA inh HTS -18 | AID977621 inactive | AID977628 inactive
O=C(CCCOc1ccc(Cl)cc1Cl)Nc1ccccc1C(=O)O	rRNA inh HTS -30.5 | AID977621 inactive
CCc1cccc(NC(=O)CN(C)S(=O)(=O)c2cccc3cccnc23)c1	rRNA inh HTS -19.6 (no result: E-sel inducer) | AID977621 inactive | AID977628 inactive
Cc1cc(C)cc(NC(=O)COC(=O)CC2CCCC2)c1	rRNA inh HTS -19.2 (no result: E-sel inducer) | AID977621 inactive | AID977628 inactive
CCn1nc(C)cc1C(=O)N1CCCC(C(=O)c2ccc3ccccc3c2)C1 (stereo not given)	rRNA inh HTS -19.5 (no result: E-sel inducer) | AID977621 inactive
C[C@H](CO)N1C[C@H](C)[C@@H](CN(C)CC2CC2)Oc2ccc(NC(=O)CCCCCC(=O)Nc3ccccc3N)cc2CC1=O	none (no result: EWS-Fli block)
Cc1ccccc1S(=O)(=O)NCC[C@@H]1CC[C@H](NC(=O)Nc2cccc(F)c2)[C@H](CO)O1	none
C[C@@H]1CN([C@@H](C)CO)C(=O)c2cc(NC(=O)Nc3ccc(F)cc3)ccc2O[C@H]1CN(C)C(=O)Nc1ccccc1	none
CC(C)NC(=O)N(C)C[C@H]1OCCCC[C@@H](C)Oc2ccc(NC(=O)c3ccccc3)cc2C(=O)N([C@@H](C)CO)C[C@H]1C	rRNA inh HTS -20.4 (no result: EWS-Fli block) | AID977621 inactive | AID977628 inconclusive
